In ChEMBL document CHEMBL3045292, “Synthesis and herbicidal activity of 2-(7-fluoro-3-oxo- 3,4-dihydro-2H-benzo[b][1,4]oxazin-6-yl)isoindoline-1,3-diones” (J Agric Food Chem, 2005):

Assays:
Digitaria sanguinalis [1] = experiment: Herbicidal activity against crabgrass Digitaria sanguinalis(hairy crabgrass) assessed as weed growth inhibition at 75 g/ha pre-emergence treatment […]; assay type: functional; settings: read-out: GI
Procedure, shortened: (§1)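 Pot-grown plants in the greenhouse, in clay soil (pH 6.5, 1.6% organic matter, 37.3% clay, CEC 12.1 cmol/kg). Compound was made up as a 100 g/L emulsified concentrate (DMF, Tween-80), diluted in water and sprayed at 75 g ai/ha. Pre-emergence spraying was 24 h after sowing; post-emergence at two-leaf (dicots) or one-leaf (monocots) stage. Untreated and DMF controls. Percent growth inhibition scored visually 15 days post-treatment.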

Abutilon theophrasti [2] = experiment: Herbicidal activity against Abutilon theophrasti (velvetleaf) assessed as weed growth inhibition at 75 g/ha pre-emergence treatment […]; assay type: functional; settings: read-out: GI; procedure, shortened: as §1
Echinochloa crus-galli [3] = experiment: Herbicidal activity against Echinochloa crus-galli (barnyard grass) (barnyard grass) assessed as weed growth inhibition at 75 g/ha pre-emergence treatment […]; assay type: functional; settings: read-out: GI; procedure, shortened: as §1
Abutilon theophrasti [4] = experiment: Herbicidal activity against Abutilon theophrasti (velvetleaf) assessed as weed growth inhibition at post-emergence treatment […]; assay type: functional, organism-based; procedure, shortened: as §1
Chenopodium album [5] = experiment: Herbicidal activity against fat hen Chenopodium album assessed as weed growth inhibition at 75 g/ha post-emergence treatment […]; assay type: functional; settings: read-out: GI; procedure, shortened: as §1
Digitaria sanguinalis [6] = experiment: Herbicidal activity against crabgrass Digitaria sanguinalis(hairy crabgrass) assessed as weed growth inhibition at 75 g/ha post-emergence treatment […]; assay type: functional; settings: read-out: GI; procedure, shortened: as §1
Echinochloa crus-galli [7] = experiment: Herbicidal activity against Echinochloa crus-galli (barnyard grass) (barnyard grass) assessed as weed growth inhibition at 75 g/ha post-emergence treatment […]; assay type: functional; settings: read-out: GI; procedure, shortened: as §1
Chenopodium album [8] = experiment: Herbicidal activity against fat hen Chenopodium album assessed as weed growth inhibition at 75 g/ha pre-emergence treatment […]; assay type: functional; settings: read-out: GI; procedure, shortened: as §1
Amaranthus blitum [9] = experiment: Herbicidal activity against Amaranthus blitum assessed as weed growth inhibition at 75 g/ha post-emergence treatment […]; assay type: functional; settings: read-out: GI; procedure, shortened: as §1
Setaria viridis [10] = experiment: Herbicidal activity against Setaria viridis (green foxtail) assessed as weed growth inhibition at 75 g/ha post-emergence treatment […]; assay type: functional; settings: read-out: GI; procedure, shortened: as §1
Abutilon theophrasti [11] = experiment: Herbicidal activity against Abutilon theophrasti (velvetleaf) assessed as weed growth inhibition at 75 g/ha post-emergence treatment […]; assay type: functional; settings: read-out: GI; procedure, shortened: as §1
Amaranthus blitum [12] = experiment: Herbicidal activity against Amaranthus blitum assessed as weed growth inhibition at 75 g/ha pre-emergence treatment […]; assay type: functional; settings: read-out: GI; procedure, shortened: as §1
Setaria viridis [13] = experiment: Herbicidal activity against Setaria viridis (green foxtail) assessed as weed growth inhibition at 75 g/ha pre-emergence treatment […]; assay type: functional; settings: read-out: GI; procedure, shortened: as §1
Digitaria sanguinalis [14] = experiment: Herbicidal activity against crabgrass Digitaria sanguinalis(hairy crabgrass) assessed as weed growth inhibition at post-emergence treatment […]; assay type: functional, organism-based; procedure, shortened: as §1

SMILES	inhibition of growth at 75 g/ha (Digitaria sanguinalis [1])	inhibition of growth at 75 g/ha (Abutilon theophrasti [2])	inhibition of growth at 75 g/ha (Echinochloa crus-galli [3])	IC50 (Abutilon theophrasti [4])	inhibition of growth at 75 g/ha (Chenopodium album [5])	inhibition of growth at 75 g/ha (Digitaria sanguinalis [6])	inhibition of growth at 75 g/ha (Echinochloa crus-galli [7])	inhibition of growth at 75 g/ha (Chenopodium album [8])	inhibition of growth at 75 g/ha (Amaranthus blitum [9])	inhibition of growth at 75 g/ha (Setaria viridis [10])	inhibition of growth at 75 g/ha (Abutilon theophrasti [11])	inhibition of growth at 75 g/ha (Amaranthus blitum [12])	inhibition of growth at 75 g/ha (Setaria viridis [13])	IC50 (Digitaria sanguinalis [14])
O=C1COc2cc(F)c(N3C(=O)c4cccc(F)c4C3=O)cc2N1CC#CI	< 50%	> 80%	< 50%	7.2 g/ha	> 80%	> 80%	> 80%	> 80%	> 80%	> 80%	> 80%	> 80%	< 50%	40 g/ha
C#CCN1C(=O)C(C)Oc2cc(F)c(N3C(=O)c4ccccc4C3=O)cc21 (stereo not given)	< 50%	> 80%	< 50%	7.5 g/ha	> 80%	< 50%	< 50%	> 80%	> 80%	< 50%	> 80%	> 80%	< 50%	161 g/ha
CC1Oc2cc(F)c(N3C(=O)c4ccccc4C3=O)cc2N(CC#CI)C1=O (stereo not given)	> 80%	> 80%	> 80%	7.4 g/ha	> 80%	50%	< 50%	> 80%	> 80%	< 50%	> 80%	> 80%	> 80%	60 g/ha
CC1Oc2cc(F)c(N3C(=O)c4cccc(F)c4C3=O)cc2N(CC#CI)C1=O (stereo not given)	< 50%	> 80%	< 50%	7.5 g/ha	> 80%	< 50%	< 50%	> 80%	> 80%	< 50%	> 80%	> 80%	< 50%	238 g/ha
Cc1ccc2c(c1)C(=O)N(c1cc3c(cc1F)OC(C)C(=O)N3CC#CI)C2=O (stereo not given)	< 50%	> 80%	< 50%	30 g/ha	> 80%	< 50%	< 50%	> 80%	> 80%	< 50%	> 80%	> 80%	< 50%	> 1800 g/ha
O=C1COc2cc(F)c(N3C(=O)C4=C(CCCC4)C3=O)cc2N1CC#CI	> 80%	> 80%	> 80%	2.3 g/ha	> 80%	> 80%	> 80%	> 80%	> 80%	> 80%	> 80%	> 80%	> 80%	3.8 g/ha
O=C1COc2cc(F)c(N3C(=O)c4ccccc4C3=O)cc2N1CC#CBr	< 50%	< 50%	< 50%	121 g/ha	< 50%	< 50%	< 50%	< 50%	< 50%	< 50%	< 50%	< 50%	< 50%	314 g/ha
C#CCN1C(=O)COc2cc(F)c(N3C(=O)c4cccc(F)c4C3=O)cc21	> 80%	> 80%	> 80%	23 g/ha	> 80%	> 80%	> 80%	> 80%	> 80%	> 80%	> 80%	> 80%	> 80%	20 g/ha
C#CCN1C(=O)COc2cc(F)c(N3C(=O)c4cccc(C)c4C3=O)cc21	< 50%	< 50%	< 50%	87 g/ha	< 50%	50%	50%	< 50%	< 50%	< 50%	< 50%	< 50%	< 50%	63 g/ha
C#CCN1C(=O)COc2cc(F)c(N3C(=O)c4cccc([N+](=O)[O-])c4C3=O)cc21	< 50%	< 50%	< 50%	300 g/ha	< 50%	< 50%	< 50%	< 50%	< 50%	< 50%	< 50%	< 50%	< 50%	210 g/ha
CN1C(=O)COc2cc(F)c(N3C(=O)c4ccc(F)cc4C3=O)cc21	< 50%	< 50%	< 50%	161 g/ha	< 50%	< 50%	< 50%	< 50%	< 50%	< 50%	< 50%	< 50%	< 50%	172 g/ha
CN1C(=O)COc2cc(F)c(N3C(=O)c4cccc(F)c4C3=O)cc21	< 50%	50%	< 50%	45 g/ha	> 80%	< 50%	< 50%	50%	> 80%	< 50%	> 80%	50%	< 50%	> 1800 g/ha
C#CCN1C(=O)C(C)Oc2cc(F)c(N3C(=O)c4ccc(C)cc4C3=O)cc21 (stereo not given)	< 50%	> 80%	< 50%	18 g/ha	> 80%	< 50%	< 50%	> 80%	> 80%	< 50%	> 80%	> 80%	< 50%	393 g/ha
C#CCN1C(=O)COc2cc(F)c(N3C(=O)c4ccc(C)cc4C3=O)cc21	< 50%	< 50%	< 50%	28 g/ha	> 80%	> 80%	50%	< 50%	> 80%	< 50%	> 80%	< 50%	< 50%	31 g/ha
C#CCN1C(=O)C(C)Oc2cc(F)c(N3C(=O)c4cccc(F)c4C3=O)cc21 (stereo not given)	> 80%	> 80%	> 80%	7.7 g/ha	> 80%	> 80%	> 80%	> 80%	> 80%	> 80%	> 80%	> 80%	> 80%	42 g/ha
